Test results as given in article PMC7833734 (Oncoimmunology, 2021).

Key:
[1] = tested on: naive CD8+ T cells derived from HD-PBMCs; type: cell-based, human; settings: for CD8+ T-cell induction by AKF9 variants, in words: seven HD-PBMCs, cocktail of AKF9 variants along with the WT, tetramer staining; for immunogenicity (CD8+ T-cell induction), in words: six HD-PBMCs, cocktail of four natural HLA-A24 neoantigens
HLA-A24 on T2-A24 cells = assay: Peptide-HLA class I stability assay; type: binding, human; settings: peptide 0.3 to 3 µM
How it was run: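 TAP-deficient T2-A24 cells were pre-cultured overnight at 25°C. Cells were pulsed with mutant or WT peptide (0.3–3 µM) for 1 h at 25°C, then 3 h at 37°C. Surface HLA-A24 was stained with anti-HLA-A24 (C7709A2) and goat anti-mouse IgG-FITC, then read by flow cytometry. ΔMFI = MFI with peptide minus MFI without. Known HLA-A24 binder and non-binder peptides were controls. Comparison at 1 µM, SEM (n = 3), two-tailed t-test.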

[2] = tested on: neoantigen-reactive CD8+ T-cell clones; assay: IFNγ ELISpot assay of neoantigen-reactive CD8+ T-cell clones; type: cell-based, human; settings: T2-A24 pulsed with 20 µM peptide, 24 h 37°C
How it was run: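 Clones came from single tetramer-positive CD8+ cells sorted and expanded with irradiated allogeneic feeders, 5 μg/mL PHA and 100 IU/mL IL-2. T2-A24 cells were pre-incubated with 20 µM mutant or WT peptide for 2 h at 25°C. Spots were detected with 2 µg/mL biotinylated anti-IFNγ, streptavidin-HRP and AEC substrate.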

Sequence	CD8+ T-cell induction by AKF9 variants, in words [1]	immunogenicity (CD8+ T-cell induction), in words [1]	other results
AYLEAIHDF [ADF9]	increased the frequency		
AYLEAIHHF [AHF9]	increased the frequency		
AYLEAIHKF [AKF9]	increased the frequency	immunogenic	effect of the mutation on pHLA I stability versus wild-type peptide (HLA-A24 on T2-A24 cells): unaltered; number of HDs with CD8+ T-cell response ([1]; of six HD-PBMCs, response = ≥ 4-fold increase with ≥ 0.1% tetramer+ CD8+ cells): three
AYLEAIHNF [ANF9]			recognition by ADF9-reactive CD8+ T-cell clones (D1-D5), IFNγ ELISpot [2]: three of the five clones
AYLEAIHYF [AYF9]	increased the frequency		
HYAALRELI [HI9]		failed to induce T-cell responses	
TLPEEFHEF [TEF9]		immunogenic	effect of the mutation on pHLA I stability versus wild-type peptide (HLA-A24 on T2-A24 cells): increased
VYVAKLHDI [VYI9]		failed to induce T-cell responses	
